Experimental data from publication PMC3180826 (ACS chemical neuroscience, 2010).
Positions count from the first letter of the chain named.

Assays:
[1] = molecular target: T1, M4 (Rattus norvegicus, UniProt P08485); assay: [3H]-NMS competition binding, M4 CHO membranes; details: concentrations well above those required to fully activate M1
T1 sequence (P08485 1-478): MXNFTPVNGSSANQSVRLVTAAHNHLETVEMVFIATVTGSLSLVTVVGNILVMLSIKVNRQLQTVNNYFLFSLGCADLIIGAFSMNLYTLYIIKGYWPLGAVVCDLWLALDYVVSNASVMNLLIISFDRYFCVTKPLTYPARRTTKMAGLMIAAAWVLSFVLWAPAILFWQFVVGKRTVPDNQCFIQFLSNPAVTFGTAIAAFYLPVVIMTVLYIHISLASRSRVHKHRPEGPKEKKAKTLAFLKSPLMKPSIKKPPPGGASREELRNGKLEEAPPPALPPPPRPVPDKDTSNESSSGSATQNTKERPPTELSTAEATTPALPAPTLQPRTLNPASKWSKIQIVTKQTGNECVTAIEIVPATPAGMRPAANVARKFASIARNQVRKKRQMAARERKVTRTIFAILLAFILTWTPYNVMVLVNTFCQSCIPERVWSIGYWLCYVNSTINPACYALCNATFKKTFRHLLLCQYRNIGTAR

[2] = Plasma-brain exposure profile PK study; type: in vivo; details: rat
Summary of the method: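 Test compound was dissolved in sterile water at 5 mg/mL and dosed at 10 mg/kg ip in male Sprague–Dawley rats (225–250 g). Plasma and brain were collected at 0.5, 1, 2, 4 and 8 h, with three rats per time point. Brains were homogenized 1:3 in PBS, and samples were extracted by acetonitrile/0.1% formic acid precipitation with internal standard. Quantification was by LC-MS/MS SRM (10–2000 ng/mL calibration), with noncompartmental analysis.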

[3] = molecular target: T2, M2 (Homo sapiens, UniProt P08172); assay: [3H]-NMS competition binding, M2 CHO membranes; details: concentrations well above those required to fully activate M1
T2 sequence (P08172 1-466): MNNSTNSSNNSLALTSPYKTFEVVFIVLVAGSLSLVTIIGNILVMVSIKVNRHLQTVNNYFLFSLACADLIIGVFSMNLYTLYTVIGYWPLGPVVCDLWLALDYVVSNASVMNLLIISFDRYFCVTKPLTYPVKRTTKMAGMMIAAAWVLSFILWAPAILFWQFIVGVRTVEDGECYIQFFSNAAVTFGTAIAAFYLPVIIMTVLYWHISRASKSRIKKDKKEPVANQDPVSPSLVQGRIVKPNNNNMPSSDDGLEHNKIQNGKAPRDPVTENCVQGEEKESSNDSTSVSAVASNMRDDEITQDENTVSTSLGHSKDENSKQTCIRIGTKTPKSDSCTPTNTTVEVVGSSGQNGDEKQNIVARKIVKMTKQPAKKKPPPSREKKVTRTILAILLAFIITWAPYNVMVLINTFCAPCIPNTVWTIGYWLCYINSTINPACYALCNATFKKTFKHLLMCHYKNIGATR

[4] = molecular target: T3, rM1 EE397/401DD (Rattus norvegicus, UniProt P08482, E397D/E401D); assay: Calcium mobilization, rM1 EE397/401DD double mutant CHO-K1 cells; type: cell-based; details: compared with wt rM1 and triple mutant
T3 sequence (P08482 1-460 E397D/E401D): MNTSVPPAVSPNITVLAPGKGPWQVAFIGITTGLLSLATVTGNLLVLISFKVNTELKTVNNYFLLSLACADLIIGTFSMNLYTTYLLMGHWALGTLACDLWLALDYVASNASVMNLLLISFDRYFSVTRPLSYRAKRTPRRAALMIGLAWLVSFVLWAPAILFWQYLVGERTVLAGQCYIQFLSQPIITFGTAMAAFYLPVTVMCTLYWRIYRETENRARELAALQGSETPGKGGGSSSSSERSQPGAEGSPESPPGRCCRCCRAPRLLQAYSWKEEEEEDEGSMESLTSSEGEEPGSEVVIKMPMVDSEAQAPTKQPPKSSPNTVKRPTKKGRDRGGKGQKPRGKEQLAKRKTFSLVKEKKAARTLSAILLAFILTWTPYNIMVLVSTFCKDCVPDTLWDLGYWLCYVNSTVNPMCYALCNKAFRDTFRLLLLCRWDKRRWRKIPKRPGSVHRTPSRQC

[5] = molecular target: T4, M5 (Homo sapiens, UniProt P08912); assay: [3H]-NMS competition binding, M5 CHO membranes; details: concentrations well above those required to fully activate M1
T4 sequence (P08912 1-532): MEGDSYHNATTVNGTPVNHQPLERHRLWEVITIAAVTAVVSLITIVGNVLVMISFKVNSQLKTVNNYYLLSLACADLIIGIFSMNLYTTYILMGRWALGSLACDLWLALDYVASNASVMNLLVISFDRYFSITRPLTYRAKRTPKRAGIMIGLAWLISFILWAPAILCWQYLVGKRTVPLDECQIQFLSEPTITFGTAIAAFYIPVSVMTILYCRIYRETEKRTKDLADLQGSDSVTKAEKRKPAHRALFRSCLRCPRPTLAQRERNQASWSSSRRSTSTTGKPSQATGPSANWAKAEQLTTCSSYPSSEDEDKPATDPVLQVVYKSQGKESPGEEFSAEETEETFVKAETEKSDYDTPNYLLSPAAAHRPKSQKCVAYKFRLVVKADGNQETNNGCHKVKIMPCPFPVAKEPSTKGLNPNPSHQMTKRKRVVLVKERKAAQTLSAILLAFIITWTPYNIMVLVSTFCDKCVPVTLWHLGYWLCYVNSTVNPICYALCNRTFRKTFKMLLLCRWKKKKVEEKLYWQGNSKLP

[6] = molecular target: T5, rM1 Y381A (Rattus norvegicus, UniProt P08482, Y381A); assay: Calcium mobilization in rM1 Y381A; type: cell-based
T5 sequence (P08482 1-460 Y381A): T3 sequence (P08482 1-460 E397D/E401D) with Y381A, D397E, D401E

reduction of [3H]-NMS binding to M4 [1]: did not reduce | brain level ([2]; 10 mg/kg i.p., brain): 14490.12 ± 2663.82 ng/mL | plasma level ([2]; 10 mg/kg i.p., plasma): 311.86 ± 20.77 ng/mL | central penetrance ([2]; i.p. administration): centrally-penetrant | reduction of [3H]-NMS binding to M2 [3]: did not reduce | reduction of [3H]-NMS binding to M5 [5]: did not reduce | EC50 [6]: 304 ± 156 nM | rM1 Y381A AChmax (maximal efficacy) ([6]; rM1 Y381A cells): 63.25 % max
SMILES: CCOC(=O)N1CCC(NCCNC(=O)c2ccccc2)CC1 [VU0184670, ethyl 4-(2-benzamidoethylamino)piperidine-1-carboxylate]
functional potency and efficacy at EE397/401DD double mutant [4]: decrease the potency and efficacy further toward the levels observed with the triple mutant | potency at M1 Y381A compared with WT M1 ([6]; M1Y381A CHO cells vs WT M1 CHO cells): potencies similar to those observed in WT M1 CHO cells
